# Test results taken from ChEMBL document CHEMBL4038304, “Chiral Indolylarylsulfone Non-Nucleoside Reverse Transcriptase Inhibitors as New Potent and Broad Spectrum Anti-HIV-1 Agents” (J Med Chem, 2017).
# Assays:
# [1] = biological target: Human immunodeficiency virus type 1 reverse transcriptase (Human immunodeficiency virus 1, UniProt Q72547); experiment: Inhibition of HIV1 NL4-3 reverse transcriptase His-tagged p66/p51 associated RNA dependent DNA polymerase activity expressed in Escherichia coli assessed as reduction in [3H]dTTP incorporation using poly(rA)/oligo(dT) as template/primer by scintillation counting analysis
# [2] = system: Human immunodeficiency virus 1; experiment: Ratio of EC50 for HIV-1 harboring reverse transcriptase K103N mutant infected in human MT4 cells to EC50 for HIV1 NL4-3 infected in human MT4 cells; format: functional
# Method in brief: (§1)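 Fold change calculated as EC50 against the stated resistant mutant HIV-1 strain divided by EC50 against wild-type NL4-3. Both EC50s come from MTT read-out of virus-induced death in MT-4 cells, mean of two to three independent experiments each in triplicate.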
# [3] = Selectivity index, ratio of CC50 for human MT4 cells to EC50 for HIV1 NL4-3 infected in human MT4 cells; format: toxicity, cell-based; conditions: read-out: Ratio CC50/EC50
# Method in brief: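 SI computed as CC50/EC50, using the MTT-based CC50 in uninfected MT-4 cells and the MTT-based EC50 against HIV-1 NL4-3-induced cell death in MT-4 cells. Experiments were run in triplicate, two to three times.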
# [4] = system: Human immunodeficiency virus 1; experiment: Antiviral activity against HIV1 harboring reverse transcriptase K103N /[…] double mutant infected in human […] cells assessed as protection against virus-induced cytopathic effect measured on day 5 post infection by MTT assay; format: functional, cell-based; conditions: Human immunodeficiency virus 1, 120 h
# [5] = system: Human immunodeficiency virus 1; experiment: Antiviral activity against HIV1 harboring reverse transcriptase Y188L mutant infected in human […] cells assessed as protection against virus-induced cytopathic effect measured on day 5 post infection by MTT assay; format: functional, cell-based; conditions: Human immunodeficiency virus 1, 120 h
# [6] = biological target: Human immunodeficiency virus type 1 reverse transcriptase (Human immunodeficiency virus 1, UniProt Q72547, K103N); experiment: Inhibition of HIV1 reverse transcriptase p66 K103N mutant associated RNA dependent DNA polymerase activity expressed in Escherichia coli assessed as reduction in [3H]dTTP incorporation using poly(rA)/oligo(dT) as template/primer by scintillation counting analysis
# [7] = Inhibition of HIV1 reverse transcriptase p66 K103N/[…] double mutant associated RNA dependent DNA polymerase activity expressed in Escherichia coli assessed as reduction in [3H]dTTP incorporation using poly(rA)/oligo(dT) as template/primer by scintillation counting analysis; set-up: species or system Human immunodeficiency virus 1
# [8] = Cytotoxicity against human MT4 cells assessed as cell viability by MTT assay; format: cell-based
# Method in brief: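 Uninfected MT-4 cells scored for viability by MTT. […] Values are means of two to three independent experiments, each run in triplicate.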
# [9] = system: Human immunodeficiency virus 1; experiment: Antiviral activity against HIV1 harboring reverse transcriptase Y181C mutant infected in human […] cells assessed as protection against virus-induced cytopathic effect measured on day 5 post infection by MTT assay; format: functional, cell-based; conditions: Human immunodeficiency virus 1, 120 h
# [10] = system: Human immunodeficiency virus 1; experiment: Ratio of EC50 for HIV-1 harboring reverse transcriptase Y188L mutant infected in human MT4 cells to EC50 for HIV1 NL4-3 infected in human MT4 cells; format: functional; method in brief: as §1
# [11] = system: Human immunodeficiency virus 1; experiment: Antiviral activity against HIV1 harboring reverse transcriptase K103N mutant infected in human […] cells assessed as protection against virus-induced cytopathic effect measured on day 5 post infection by MTT assay; format: functional, cell-based; conditions: Human immunodeficiency virus 1, 120 h
# [12] = system: Human immunodeficiency virus 1; experiment: Antiviral activity against HIV1 NL4-3 infected in human […] cells assessed as protection against virus-induced cytopathic effect measured on day 5 post infection by MTT assay; format: functional, cell-based; conditions: Human immunodeficiency virus 1, NL4-3, 120 h
# Method in brief: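 Values are means of two to three independent experiments, each run in triplicate. The lowest detectable concentration is reported where activity fell below the assay limit.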
# [13] = biological target: Human immunodeficiency virus type 1 reverse transcriptase (Human immunodeficiency virus 1, UniProt Q72547, Y181I); experiment: Inhibition of HIV1 reverse transcriptase p66 Y181I mutant associated RNA dependent DNA polymerase activity expressed in Escherichia coli assessed as reduction in [3H]dTTP incorporation using poly(rA)/oligo(dT) as template/primer by scintillation counting analysis
# [14] = system: Human immunodeficiency virus 1; experiment: Ratio of EC50 for HIV-1 harboring reverse transcriptase K103N/[…] double mutant infected in human MT4 cells to EC50 for HIV1 NL4-3 infected in human MT4 cells; format: functional; method in brief: as §1
# [15] = system: Human immunodeficiency virus 1; experiment: Ratio of EC50 for HIV-1 harboring reverse transcriptase Y181C mutant infected in human MT4 cells to EC50 for HIV1 NL4-3 infected in human MT4 cells; format: functional; method in brief: as §1
Compound,IC50 [1],Ratio EC50 [2],selectivity ratio [3],EC50 [4],EC50 [5],IC50 [6],IC50 [7],CC50 [8],EC50 [9],Ratio EC50 [10],EC50 [11],EC50 [12],IC50 [13],Ratio EC50 [14],Ratio EC50 [15]
Cc1cc(C)cc(S(=O)(=O)c2c(C(=O)NCC(=O)NCc3ccco3)[nH]c3ccc(Cl)cc23)c1,145 nM,>86,> 83400,18500 nM,1120 nM,538 nM,586 nM,> 50000 nM,< 0.6 nM,>1600,60 nM,0.6 nM,461 nM,>26477,–
Cc1cc(C)cc(S(=O)(=O)c2c(C(=O)N[C@H](C)C(=O)NCc3ccco3)[nH]c3ccc(Cl)cc23)c1,145 nM,–,–,> 30200 nM,> 30200 nM,70 nM,233 nM,–,933 nM,–,311 nM,0.6 nM,276 nM,–,–
Cc1cc(C)cc(S(=O)(=O)c2c(C(=O)N[C@@H](C)C(=O)N[C@@H](C)c3ccncc3)[nH]c3ccc(Cl)cc23)c1,430 nM,–,–,1280 nM,612 nM,2590 nM,860 nM,–,0.6 nM,–,1.3 nM,0.6 nM,440 nM,–,–
Cc1cc(C)cc(S(=O)(=O)c2c(C(=O)N[C@@H](C)C(=O)NCc3ccco3)[nH]c3ccc(Cl)cc23)c1,113 nM,–,–,1890 nM,700 nM,1120 nM,9640 nM,–,3.5 nM,–,0.6 nM,0.6 nM,14200 nM,–,–
Cc1cc(C)cc(S(=O)(=O)c2c(C(=O)Nc3ccnc(C#N)c3)[nH]c3ccc(Cl)cc23)c1,23 nM,1,> 9770,> 6840 nM,–,72 nM,514 nM,6840 nM,65 nM,–,0.7 nM,0.7 nM,306 nM,>9771,92
Cc1cc(C)cc(S(=O)(=O)c2c(C(=O)NCC(=O)NCc3ccncn3)[nH]c3ccc(Cl)cc23)c1,202 nM,33,> 81400,2300 nM,449 nM,548 nM,835 nM,> 48800 nM,0.6 nM,>743,19.6 nM,0.6 nM,529 nM,>3842,1
Cc1cc(C)cc(S(=O)(=O)c2c(C(=O)N[C@@H](C)C(=O)NCc3ccncn3)[nH]c3ccc(Cl)cc23)c1,470 nM,–,–,779 nM,380 nM,2860 nM,14300 nM,–,0.6 nM,–,0.6 nM,0.6 nM,3140 nM,–,–
Cc1cc(C)cc(S(=O)(=O)c2c(C(=O)N[C@H](C)C(=O)NCc3ccncn3)[nH]c3ccc(Cl)cc23)c1,1800 nM,–,–,> 24500 nM,5740 nM,19900 nM,–,–,171 nM,–,76 nM,0.6 nM,3350 nM,–,–
Cc1cc(C)cc(S(=O)(=O)c2c(C(=O)NC(C)C(=O)NCCn3c(C)cnc3[N+](=O)[O-])[nH]c3ccc(Cl)cc23)c1 (racemic),–,850,94200,5280 nM,4770 nM,–,–,16000 nM,170 nM,23850,170 nM,0.2 nM,–,26405,850
Cc1cc(C)cc(S(=O)(=O)c2c(C(=O)NCc3ccc4nc(N)[nH]c4c3)[nH]c3ccc(Cl)cc23)c1,278 nM,30,> 9810,> 5890 nM,–,183 nM,470 nM,5890 nM,79 nM,–,18 nM,0.6 nM,284 nM,>9810,132
Cc1cc(C)cc(S(=O)(=O)c2c(C(=O)N[C@@H](C)C(=O)N[C@H](C)c3ccncc3)[nH]c3ccc(Cl)cc23)c1,610 nM,–,–,1260 nM,742 nM,300 nM,490 nM,–,0.6 nM,–,0.6 nM,0.6 nM,1700 nM,–,–
Cc1cc(C)cc(S(=O)(=O)c2c(C(=O)NCc3n[nH]c4ccccc34)[nH]c3ccc(Cl)cc23)c1,–,1,> 84500,548 nM,142 nM,–,–,> 50700 nM,0.6 nM,237,0.6 nM,0.6 nM,–,913,1
Cc1cc(C)cc(S(=O)(=O)c2c(C(=O)NCc3cccc(N)c3)[nH]c3ccc(Cl)cc23)c1,41 nM,1,> 76300,86 nM,24 nM,66 nM,35 nM,> 53400 nM,0.7 nM,34,0.7 nM,0.7 nM,64 nM,123,1
Cc1cc(C#N)cc(C)c1Oc1nc(Nc2ccc(C#N)cc2)nc(N)c1Br [ETRAVIRINE],–,–,–,4.6 nM,–,–,97 nM,> 23000 nM,18 nM,–,0.7 nM,16.1 nM,–,–,–
Cc1cc(C)cc(S(=O)(=O)c2c(C(=O)N[C@H](C)C(=O)N[C@H](C)c3ccncc3)[nH]c3ccc(Cl)cc23)c1,410 nM,–,–,> 27000 nM,> 27000 nM,23700 nM,13800 nM,–,1170 nM,–,1210 nM,3.8 nM,5790 nM,–,–
Cc1cc(C)cc(S(=O)(=O)c2c(C(=O)N[C@H](C)C(=O)N[C@@H](C)c3ccncc3)[nH]c3ccc(Cl)cc23)c1,1190 nM,–,–,19300 nM,> 28500 nM,3550 nM,8420 nM,–,668 nM,–,204 nM,1.9 nM,9510 nM,–,–
Cc1cc(C)cc(S(=O)(=O)c2c(C(=O)NC(C)C(=O)NCc3ccncn3)[nH]c3ccc(Cl)cc23)c1 (racemic),–,1,> 46800,798 nM,760 nM,–,–,28100 nM,0.6 nM,>1267,0.6 nM,0.6 nM,–,>1330,1
Cc1cc(C)cc(S(=O)(=O)c2c(C(=O)NCC(=O)NC(C)c3ccccc3F)[nH]c3ccc(Cl)cc23)c1 (racemic),–,552,> 38300,> 23000 nM,3670 nM,–,–,> 23000 nM,13 nM,6118,387 nM,0.6 nM,–,>38345,19
Cc1cc(C)cc(S(=O)(=O)c2c(C(=O)NC(C)c3ccco3)[nH]c3ccc(Cl)cc23)c1 (racemic),–,155,> 78200,12000 nM,350 nM,–,–,> 54700 nM,22 nM,500,109 nM,0.7 nM,–,17195,31
